Most compounds without a hit are left out; they make up all but 5.8% or so of the library.
Pf Dd2 growth – blocks growth of Plasmodium falciparum Dd2 parasites | P. falciparum Dd2 growth, SYBR Green, 72 h; active compounds read low | AID 1159554 | activity change, % at 10 µM | hit rate 2.3% among 94,000; in the data active = activity change below about -80%; inconclusive = no clear call, values can overlap the other calls
IDH1 R132H inh – inhibitors of human IDH1 R132H. IDH1 R132H reductase, diaphorase/resazurin fluorescence, 60 min. hit rate 0.18% among 70,000. O75874. inhibition, % at 10 µM; in the data active = inhibition above about 34%; inconclusive = no clear call, values can overlap the other calls; inactive = below about 11%
Target sequence (O75874 whole entry R132H): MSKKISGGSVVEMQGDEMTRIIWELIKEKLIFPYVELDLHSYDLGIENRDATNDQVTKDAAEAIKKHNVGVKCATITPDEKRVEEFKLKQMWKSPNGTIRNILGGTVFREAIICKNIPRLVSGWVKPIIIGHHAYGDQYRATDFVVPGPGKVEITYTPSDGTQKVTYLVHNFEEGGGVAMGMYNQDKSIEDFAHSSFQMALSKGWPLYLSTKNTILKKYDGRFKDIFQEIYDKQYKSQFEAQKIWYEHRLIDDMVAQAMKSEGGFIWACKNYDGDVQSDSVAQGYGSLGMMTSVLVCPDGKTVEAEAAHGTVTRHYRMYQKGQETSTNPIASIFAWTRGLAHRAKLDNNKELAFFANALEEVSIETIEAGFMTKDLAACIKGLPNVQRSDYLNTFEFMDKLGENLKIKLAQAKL
GASC1 inh – blocks human GASC-1 (KDM4C) demethylase activity. Q9H3R0. GST-KDM4C 2-372, H3K9me3 peptide, LANCE TR-FRET. inhibition, % at 12.5 µM. hit rate 0.15% among 96,000;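 active = mean replicate inhibition above about 25%, with at least 55% of replicates also reaching it, limit read from the data, passing the limit was not always enough; inconclusive = only one of those two conditions met; inactive = neither condition met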
Target sequence (Q9H3R0 2-372 limits assumed): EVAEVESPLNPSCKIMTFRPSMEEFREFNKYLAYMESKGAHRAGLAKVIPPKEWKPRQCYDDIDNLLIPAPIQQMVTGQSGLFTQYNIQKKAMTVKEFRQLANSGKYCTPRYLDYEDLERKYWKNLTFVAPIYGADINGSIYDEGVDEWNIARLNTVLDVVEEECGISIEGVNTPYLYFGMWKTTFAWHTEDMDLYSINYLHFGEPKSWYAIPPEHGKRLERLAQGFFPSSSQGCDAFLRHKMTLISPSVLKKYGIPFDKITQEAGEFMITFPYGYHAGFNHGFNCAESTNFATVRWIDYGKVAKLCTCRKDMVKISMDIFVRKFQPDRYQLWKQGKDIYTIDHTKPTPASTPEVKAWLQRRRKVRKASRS
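Compound: one test concentration per compound; Material: GST-GASC-1 enzyme fragment 2-372; Amount: GASC-1 enzyme at 10 nM final in reaction; Also added: H3K9me3 peptide substrate, Fe(II), 2-oxoglutarate; Technique: LANCE TR-FRET; Times: 30 min demethylation and 1 h detection at room temperature.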
T cruzi growth-1 – blocks T. cruzi growth in NIH3T3 culture. inhibition, % at 8.34 µM. T. cruzi beta-gal in NIH3T3, GalScreen luminescence, 90 h. hit rate 5.9% among 77,000. AID 624255;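 active = mean inhibition above about 93%, with at least 55% of replicates each passing it, limit read from the data, passing the limit was not always enough; inconclusive = only one of those two conditions holds; inactive = neither condition holds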
T cruzi growth-2 – blocks T. cruzi growth in NIH3T3 host cells; shares compounds with T cruzi growth-1; T. cruzi beta-gal in NIH3T3, GalScreen luminescence, 90 h; inhibition, % at 8.35 µM; hit rate 72% among 5,600; AID 651739;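 active = mean replicate inhibition above about 95% and at least 55% of replicates individually reaching it, limit read from the data; inconclusive = only one of the two criteria is met; inactive = neither criterion is met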
T cruzi growth-3 – blocks T. cruzi growth in NIH3T3 host cells; shares compounds with T cruzi growth-1; hit rate 21% among 5,600; inhibition, % at 2.09 µM; T. cruzi beta-gal in NIH3T3, GalScreen luminescence, 90 h; AID 651740;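 active = mean inhibition above about 95%, with at least 55% of replicates also reaching it, limit read from the data; inconclusive = meets just one of the two conditions; inactive = meets neither condition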
NIH3T3 tox – cytotoxicity in mouse NIH/3T3 fibroblasts; shares compounds with T cruzi growth-1; NIH/3T3 viability, CellTiter-Glo ATP luminescence, 90 h; cytotoxicity (signal decrease), % at 8.35 µM; hit rate 14% among 5,600; AID 651742;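 active = mean signal decrease across replicates above about 35% based on untreated-well scatter, with enough replicates individually passing, limit read from the data; inconclusive = no rule stated though some were filed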
3T3 cytotox 2 – kills mouse NIH/3T3 fibroblasts | shares compounds with T cruzi growth-1 | NIH/3T3 viability, CellTiter-Glo ATP luminescence, 90 h | inhibition, % at 24.9 µM | hit rate 56% among 5,600;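 active = mean loss of cell viability signal at or above a set limit, and enough replicates individually reaching it; inconclusive = meets only the mean limit or only the replicate share; inactive = meets neither condition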
Each line names hits and unclear results; the compound was inactive in the other large screens (follow-up assays come after a bar, where shown).

COc1ccc(C#Cc2ccc([C@H]3[C@H]4CN(C(=O)Cc5ccccc5)CCCCN4[C@H]3CO)cc2)cc1	none (no result: IDH1 R132H inh)
Cc1ccccc1-c1ccc([C@H]2[C@@H](CO)N3CCCCN(C(=O)Cc4ccccn4)C[C@@H]23)cc1	T cruzi growth-1 102.8 (no result: IDH1 R132H inh) | T cruzi growth-2 96.5 | T cruzi growth-3 inactive | NIH3T3 tox inactive | 3T3 cytotox 2 inconclusive
COc1ccc(-c2ccc([C@@H]3[C@@H](CO)N4CCCCN(C(=O)Cc5ccncc5)C[C@H]34)cc2)cc1	none (no result: IDH1 R132H inh)
O=C(Cc1ccccc1)N1CCCCN2[C@H](C1)[C@@H](c1ccc(C#CC3(O)CCCC3)cc1)[C@@H]2CO	none (no result: IDH1 R132H inh)
O=C(Cc1cccnc1)N1CCCCN2[C@H](CO)[C@H](c3ccc(/C=C/c4ccccc4)cc3)[C@H]2C1	none (no result: IDH1 R132H inh)
C[C@H]1CN([C@@H](C)CO)C(=O)CCCn2cc(nn2)CO[C@H]1CN(C)C(=O)Oc1cccc2ccccc12	T cruzi growth-1 116.7 | T cruzi growth-2 inactive | T cruzi growth-3 inactive | NIH3T3 tox inactive | 3T3 cytotox 2 inactive
CN1CCC2(c3cccc(O)c3)Cc3nc4ccccc4cc3CC2C1 (centres undefined)	none (no result: Pf Dd2 growth, GASC1 inh, T cruzi growth-1)
CCC(C)[C@H]1C(=O)O[C@H](C(C)C)C(=O)N(C)[C@@H](C(C)C)C(=O)O[C@H](C(C)C)C(=O)N(C)[C@@H](C(C)C)C(=O)O[C@H](C(C)C)C(=O)N1C (some centres undefined)	none (no result: Pf Dd2 growth, GASC1 inh, T cruzi growth-1)
O=C(Cc1ccccn1)N1CCCCN2[C@H](CO)[C@H](c3ccc(-c4ccccc4)cc3)[C@@H]2C1	T cruzi growth-1 inconclusive (no result: IDH1 R132H inh) | T cruzi growth-2 102.8 | T cruzi growth-3 inactive | NIH3T3 tox inactive | 3T3 cytotox 2 inactive
CC(=O)OC1CCC2(C)C(CC[C@@H]3[C@@H]2CCC2(C)C(C4=CC(=O)OC4)CCC32O)C1 (some centres undefined)	none (no result: Pf Dd2 growth, GASC1 inh, T cruzi growth-1)
COc1ccc(C#Cc2ccc([C@@H]3[C@H](CO)N4CCCCN(C(=O)Cc5ccncc5)C[C@@H]34)cc2)cc1	T cruzi growth-1 111.8 (no result: IDH1 R132H inh) | T cruzi growth-2 103.2 | T cruzi growth-3 inactive | NIH3T3 tox inactive | 3T3 cytotox 2 104.4
CNCC(O)c1ccc(O)c(OC)c1 (centres undefined)	none (no result: Pf Dd2 growth, GASC1 inh, T cruzi growth-1)
C#CCN1C(C)=C(C(=O)CCO)C(c2cccc(-n3oo3)c2)C(C(=O)OC)=C1C (centres undefined)	none (no result: Pf Dd2 growth, GASC1 inh, T cruzi growth-1)
Cc1ccccc1-c1ccc([C@H]2[C@H]3CN(C(=O)Cc4ccccn4)CCCCN3[C@H]2CO)cc1	T cruzi growth-1 inconclusive (no result: IDH1 R132H inh) | T cruzi growth-2 inactive | T cruzi growth-3 inactive | NIH3T3 tox inactive | 3T3 cytotox 2 inactive
O=C(Cc1ccncc1)N1CCCCN2[C@H](CO)[C@H](c3ccc(C#Cc4ccccc4F)cc3)[C@H]2C1	T cruzi growth-1 inconclusive (no result: IDH1 R132H inh) | T cruzi growth-2 103.8 | T cruzi growth-3 inactive | NIH3T3 tox inactive | 3T3 cytotox 2 102.8
COc1ccc(C#Cc2ccc([C@@H]3[C@H](CO)N4CCCCN(C(=O)Cc5cccnc5)C[C@@H]34)cc2)cc1	T cruzi growth-1 112.1 (no result: IDH1 R132H inh) | T cruzi growth-2 106.6 | T cruzi growth-3 inactive | NIH3T3 tox 39.0 | 3T3 cytotox 2 103.7
CO/C1=C/C(C)=C/[C@@H](C)[C@@H](O)[C@@H](C)C/C(C)=C/C=C\[C@H](OC)[C@@H]([C@@H](C)[C@@H](O)[C@H](C)[C@@]2(O)C[C@@H](O)[C@H](C)[C@@H](C(C)C)O2)OC1=O	none (no result: Pf Dd2 growth, GASC1 inh, T cruzi growth-1)
COc1ccc(-c2ccc([C@H]3[C@H]4CN(C(=O)Cc5ccncc5)CCCCN4[C@H]3CO)cc2)cc1	none (no result: IDH1 R132H inh)
O=C(Cc1ccccn1)N1CCCCN2[C@H](CO)[C@@H](c3ccc(-c4ccccc4)cc3)[C@H]2C1	none (no result: IDH1 R132H inh)
COc1ccc(C#Cc2ccc([C@H]3[C@H](CO)N4CCCCN(C(=O)Cc5ccncc5)C[C@@H]34)cc2)cc1	T cruzi growth-1 105.9 (no result: IDH1 R132H inh) | T cruzi growth-2 107.7 | T cruzi growth-3 inactive | NIH3T3 tox inactive | 3T3 cytotox 2 104.7
CCCCC/C=C/C/C=C/C/C=C/C/C=C/CCCC(=O)NCCCC(=O)O	none (no result: Pf Dd2 growth, GASC1 inh, T cruzi growth-1)
O=C(Cc1ccccn1)N1CCCCN2[C@@H](CO)[C@H](c3ccc(C#Cc4ccccc4)cc3)[C@@H]2C1	T cruzi growth-1 114.3 (no result: IDH1 R132H inh) | T cruzi growth-2 109.3 | T cruzi growth-3 inactive | NIH3T3 tox 38.8 | 3T3 cytotox 2 105.3
Cc1ccccc1-c1ccc([C@@H]2[C@H]3CN(C(=O)Cc4ccccn4)CCCCN3[C@H]2CO)cc1	T cruzi growth-1 98.7 (no result: IDH1 R132H inh) | T cruzi growth-2 inactive | T cruzi growth-3 inactive | NIH3T3 tox inactive | 3T3 cytotox 2 inactive
COc1ccc(C#Cc2ccc([C@@H]3[C@@H](CO)N4CCCCN(C(=O)Cc5cccnc5)C[C@H]34)cc2)cc1	T cruzi growth-1 100.2 (no result: IDH1 R132H inh) | T cruzi growth-2 106.2 | T cruzi growth-3 inactive | NIH3T3 tox inactive | 3T3 cytotox 2 105.1
CC(C)C1(NC(=O)C2CC3c4cccc5[nH]cc(c45)CC3N(C)C2)OC2(O)C3CCCN3C(=O)C(Cc3ccccc3)N2C1=O (centres undefined)	none (no result: Pf Dd2 growth, GASC1 inh, T cruzi growth-1)
O=C(Cc1ccccn1)N1CCCCN2[C@@H](CO)[C@H](c3ccc(-c4ccccc4)cc3)[C@@H]2C1	T cruzi growth-1 104.9 (no result: IDH1 R132H inh) | T cruzi growth-2 inconclusive | T cruzi growth-3 inactive | NIH3T3 tox inactive | 3T3 cytotox 2 inactive
C=CCN1CCC23c4c5ccc(O)c4OC2/C(=N\NC(=O)c2ccccc2)CCC3(O)C1C5 (centres undefined)	none (no result: Pf Dd2 growth, GASC1 inh, T cruzi growth-1)
O=C(Cc1ccccn1)N1CCCCN2[C@H](CO)[C@@H](c3ccc(C#Cc4ccccc4)cc3)[C@H]2C1	T cruzi growth-1 105.6 (no result: IDH1 R132H inh) | T cruzi growth-2 96.9 | T cruzi growth-3 inactive | NIH3T3 tox 40.8 | 3T3 cytotox 2 105.5
O=C(Cc1ccccn1)N1CCCCN2[C@H](CO)[C@H](c3ccc(C#Cc4ccccc4)cc3)[C@H]2C1	T cruzi growth-1 105.0 (no result: IDH1 R132H inh) | T cruzi growth-2 102.0 | T cruzi growth-3 inactive | NIH3T3 tox 52.4 | 3T3 cytotox 2 107.2
O=C(Cc1cccnc1)N1CCCCN2[C@H](CO)[C@@H](c3ccc(/C=C/c4ccccc4)cc3)[C@H]2C1	T cruzi growth-1 105.1 (no result: IDH1 R132H inh) | T cruzi growth-2 108.7 | T cruzi growth-3 inactive | NIH3T3 tox inactive | 3T3 cytotox 2 103.6
O=C(Cc1ccccn1)N1CCCCN2[C@H](CO)[C@@H](c3ccc(C#Cc4ccccc4)cc3)[C@@H]2C1	none (no result: IDH1 R132H inh)
O=C(Cc1ccccc1)N1CCCCN2[C@H](CO)[C@@H](c3ccc(C#Cc4ccccc4)cc3)[C@H]2C1	T cruzi growth-1 117.9 (no result: IDH1 R132H inh) | T cruzi growth-2 97.1 | T cruzi growth-3 inactive | NIH3T3 tox 57.7 | 3T3 cytotox 2 104.7

From PubChem
